SENP1 FRET inh: SENP1 (human) catalytic domain inhibition | inhibition, % at 10 µM | recombinant SENP1 catalytic domain, CyPet-SUMO1-YPet FRET cleavage | hit rate 0.21% among 360,000 | Q9P0U3;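 active means inhibition at least 30% at 10 µM, raw YFP signal under a set limit, fluorescence ratio 0.5 to 1.5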
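Controls: no-enzyme wells low, DMSO-plus-enzyme wells high control. Test system: human recombinant His6-tagged SENP1 catalytic domain enzyme. Reagent: SFCypet-SUMO1-SFYpet FRET protein substrate, 25 nM final. Doses: one dose per compound, 10 µM, 0.5% DMSO. Detection: FRET, CFP and YFP emission. Timing: 50 min reaction at room temperature.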
SENP8 block-1: inhibitors of human SENP8 protease | recombinant SENP8, Nedd8 substrate fluorescence | Q96LD8 | AID 602440 | hit rate 0.64% among 360,000 | inhibition, % at 20 µM; in the data active means inhibition mostly above about 40%, no sharp cut-off; inactive means mostly below about 27%
SENP6 block: inhibitors of human SENP6 protease; Q9GZR1; Recombinant SENP6 catalytic domain, aminoluciferin luminescence; inhibition, % at 10 µM; hit rate 1.8% among 330,000; AID 2599;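 active means inhibition above about 50% at the single tested dose, limit read from the data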
Target sequence (Q9GZR1 628-1112 limits assumed): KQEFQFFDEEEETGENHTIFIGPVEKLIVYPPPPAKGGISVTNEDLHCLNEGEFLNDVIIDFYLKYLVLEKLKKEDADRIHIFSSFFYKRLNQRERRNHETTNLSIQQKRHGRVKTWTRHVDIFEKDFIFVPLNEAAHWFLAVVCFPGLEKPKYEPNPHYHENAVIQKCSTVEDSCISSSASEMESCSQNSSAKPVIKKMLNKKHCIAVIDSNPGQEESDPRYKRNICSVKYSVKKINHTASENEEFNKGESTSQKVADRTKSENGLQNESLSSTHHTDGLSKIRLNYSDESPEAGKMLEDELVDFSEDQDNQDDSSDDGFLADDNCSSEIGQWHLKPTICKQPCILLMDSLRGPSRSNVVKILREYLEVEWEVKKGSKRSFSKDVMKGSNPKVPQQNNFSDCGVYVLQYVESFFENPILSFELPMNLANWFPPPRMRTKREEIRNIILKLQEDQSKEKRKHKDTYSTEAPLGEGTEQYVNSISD
SENP7 inh: blocks the human protease SENP7. Q9BQF6. recombinant SENP7, Z-RLRGG-aminoluciferin luminescence, 40 min. inhibition, % at 5 µM. hit rate 1.5% among 330,000. AID 434973;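 active means inhibition above about 50% at the single test dose, limit read from the data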
SENP8 block-2: blocks the human protease SENP8; Q96LD8; purified SENP8, Z-RLRGG-aminoluciferin cleavage, luminescence; inhibition, % at 10 µM; hit rate 1.2% among 330,000; AID 2540; in the data active means inhibition above about 50%
SENP8 conf: human SENP8 inhibition, confirmed. shares compounds with SENP7 inh. hit rate 40% among 6,200. inhibition, % at 12.5 µM. AID 488912. Recombinant SENP8, Z-RLRGG-aminoluciferin luminescence, 60 min;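 active means mean inhibition across replicates above about 50%, limit read from the data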
SENP6 conf: confirmation of human SENP6 protease inhibitors; hit rate 58% among 6,200; inhibition, % at 12.5 µM; shares compounds with SENP7 inh; recombinant SENP6, Z-RLRGG-aminoluciferin luminescence
SENP7 confirm: confirmation of human SENP7 protease inhibitors; recombinant SENP7, Z-RLRGG-aminoluciferin luminescence, 40 min; inhibition, % at 12.5 µM; shares compounds with SENP7 inh; hit rate 69% among 6,200
Casp3 select: inhibits human caspase-3 in SENP selectivity test; shares compounds with SENP7 inh; purified caspase-3, Z-DEVD-aminoluciferin luminescence, 60 min; inhibition, % at 12.5 µM; hit rate 60% among 6,200;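 active means mean inhibition above about 50%, limit read from the data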
Luc interf: counter-screen for SENP inhibitors: luminescence interference. AID 488919. Pre-incubated SENP8/Z-RLRGG-aminoluciferin, luciferase luminescence interference. shares compounds with SENP7 inh. inhibition, % at 12.5 µM. hit rate 39% among 6,200;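 active means mean inhibition above about 50% when retested at one dose, limit read from the data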
A number is an active result; – = inactive; · = not tested or not shown. Sampled rows, rich in hits. Any-hit rate of the full collection: about 2.5%.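 How the source made its calls, unless noted: active means mean inhibition above about 50% in the one-dose retest (limit read from the data); inactive means the rest.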

SMILES	SENP1 FRET inh	SENP8 block-1	SENP6 block	SENP7 inh	SENP8 block-2	SENP8 conf	SENP6 conf	SENP7 confirm	Casp3 select	Luc interf
Cc1ccc(CN2CCN(Cc3ccncc3)CC2CCO)o1 (stereo not given)	–	–	76	–	–	–	–	–	–	–
COc1ccc(CN(C(C)=O)c2cc(C)c([N+](=O)[O-])cc2OC)cc1OC	–	–	·	·	·	·	·	·	·	·
COc1c(C)cc(C(O)c2ncc(-c3ccccc3F)[nH]2)cc1C (stereo not given)	–	–	·	·	·	·	·	·	·	·
Cc1ccc(NC2=C(NCCO)C(=O)c3ccccc3C2=O)cc1	–	–	70.3	–	–	–	56.5	–	–	–
C#CCNC(=O)C[C@@H]1C[C@@]2(C(=O)OCC)CCCC=C2N(CCCCCCCC)C1=O	–	–	·	·	·	·	·	·	·	·
C[C@@H]1CCCCO[C@@H](CN(C)C(=O)CCC(F)(F)F)[C@@H](C)CN([C@H](C)CO)C(=O)c2cc(N(C)C)ccc2O1	–	–	·	·	·	·	·	·	·	·
O=C(Nc1cccc2ccccc12)N1CC=CCC1	–	–	65	–	–	–	–	–	–	–
Cc1ccc(C)c(S(=O)(=O)N/N=C/c2ccc(N3CCOCC3)cc2)c1	–	–	–	–	–	·	·	·	·	·
COc1ccc(-c2cn(Cc3ccc(C(=O)c4ccccc4)cc3)nn2)cc1	·	·	79	64	77	–	63	–	64	–
COc1ccc(C(=O)c2cc3ccc(O)cc3oc2=O)cc1	–	–	100	97	95	96	97	102	98	95
COC(=O)c1ccc(-c2ccc(Cl)cc2)nc1C	–	–	76	76	58	–	64	90	52	–
O=C(Nc1nc2ccccc2[nH]1)c1cccc(Cl)c1	–	–	57	68	–	–	–	86	66	–
CC(C)OC(=O)CC(=O)c1sc2nc3c(cc2c1N)CN(C)CC3	·	·	54	–	–	–	–	–	–	–
C[C@H](NC(=O)[C@@H]1CCCN1C(=O)[C@@H]1CCCN1C(=O)c1cccc2ccccc12)c1ccccc1	–	–	·	·	·	·	·	·	·	·
OCCCNc1ncnc2sc3c(c12)CCN(Cc1ccccc1)C3	–	–	54	–	–	–	–	–	–	–
Cc1cn([C@H]2C[C@H](O)[C@@H](/C=C/C(=O)NCc3ccc4c(c3)OCO4)O2)c(=O)[nH]c1=O	–	–	·	·	·	·	·	·	·	·
CCC(=O)Nc1cccc(C(=O)OCC(=O)c2ccccc2Cl)c1	–	–	–	–	–	·	·	·	·	·
CCCC(=O)Nc1ccc(-c2nc3cc(C)c(C)cc3o2)c(O)c1	–	–	–	–	–	·	·	·	·	·
COc1ccc(CCNC(=O)c2cc(S(=O)(=O)N3CCOCC3)ccc2F)cc1	–	–	–	–	–	·	·	·	·	·
COc1ccc2cc(-c3ccn[nH]3)ccc2c1	–	–	66	59	–	–	53	84	–	64
Cc1oncc1C(=O)Nc1ccc(C(F)(F)F)cc1	–	–	78	76	68	–	67	94	76	63
CCCCCc1ccc(-c2ccc(/C=C/C(N)=O)cc2)nc1	–	–	–	–	–	·	·	·	·	·
Clc1ccccc1-c1nnc(-c2ccc3c(c2)OCO3)o1	–	–	92	90	89	64	94	95	79	59
COc1ccc(C(=O)Nc2ccc(N3CCCC3)cc2)cc1	–	–	–	–	–	·	·	·	·	·
CS(=O)(=O)c1ccc(Cl)c(NC(=O)CN2CCN(C(=O)c3cccs3)CC2)c1	–	–	–	–	–	·	·	·	·	·
SMILES	SENP1 FRET inh	SENP8 block-1	SENP6 block	SENP7 inh	SENP8 block-2	SENP8 conf	SENP6 conf	SENP7 confirm	Casp3 select	Luc interf
COc1ccc2nc(NC(=O)c3cccnc3SC)sc2c1	–	–	93	85	71	78	77	93	72	–
O=C1C=C(Nc2ccccc2O)c2ccccc2C1=O	30	–	88	–	77	–	86	67	–	–
c1ccc(CNc2ccc3ccccc3n2)nc1	–	–	87	–	86	88	89	99	92	91
Cc1ccc(NC(=O)c2cccs2)cc1	–	–	–	52.9	–	–	–	75.2	65.2	52.3
COc1ccc2c(c1OC)C(=O)OC2Nc1nc(-c2cc3ccccc3oc2=O)cs1 (stereo not given)	–	–	96	91	90	91	95	88	94	86
CCO/C=C1\C(=O)N(c2ccccc2)C(=O)c2ccccc21	–	–	53.3	–	–	–	53.9	–	–	–
CC(C)=CCC/C(C)=C/CC/C(C)=N/O	–	–	–	–	–	·	·	·	·	·
O=c1[nH]cnc2sc3c(c12)CCN(Cc1ccccc1)C3	–	–	–	–	–	·	·	·	·	·
O=C(NCCc1ccc(F)cc1)N[C@@H](Cc1ccccc1)C(=O)O	–	–	–	–	–	·	·	·	·	·
COc1ccc(-c2nnc(-c3cc4ccccc4oc3=O)o2)cc1	–	–	–	–	–	·	·	·	·	·
CN1CCN(C2CN(C3CCCCC3)S(=O)(=O)C2)CC1 (stereo not given)	–	–	·	·	·	·	·	·	·	·
O=C(/C=C\c1ccccc1)Nc1nccs1	–	–	83	88	61	59	61	95	88	–
COc1cccc(Nc2nc3ccc(OC)cc3s2)c1	–	–	–	–	–	·	·	·	·	·
Cc1cc(S(=O)(=O)N2CCN(c3ccccc3F)CC2)ccc1-n1cnnn1	–	–	–	–	–	·	·	·	·	·
Clc1ccc2oc(-c3ccccc3)nc2c1	–	–	–	83	63	–	55	91	–	–
CC1=Nc2ccccc2N=C(NC(=O)c2ccccc2)C1c1ccc(Cl)cc1 (stereo not given)	–	–	–	–	–	·	·	·	·	·
Cc1nc(NC(=O)c2ccccc2)sc1-c1csc(N)n1	–	–	–	68	–	57	53	77	65	61
Cc1cc(OCc2ccc(C(=O)n3cccn3)o2)ccc1Cl	–	–	50.3	–	–	–	–	–	–	–
COCc1ccc(CN2CCC(n3nccc3NC(=O)c3ccc4c(c3)OCO4)CC2)o1	–	–	·	·	·	·	·	·	·	·
Cc1nc(SCC(=O)NCc2ccccc2)c2oc3ccccc3c2n1	–	–	–	–	–	·	·	·	·	·
COc1cc(C(=O)Nc2nc3ccc(S(C)(=O)=O)cc3s2)cc(OC)c1C	–	–	–	–	–	·	·	·	·	·
CCCNC(=O)c1cc(C2CCCCN2C(=O)c2ccccc2)on1 (stereo not given)	–	–	·	·	·	·	·	·	·	·

Compound activity from PubChem BioAssay.
